Experimental findings from ChEMBL document CHEMBL1667838, “Spirodiketopiperazine-based CCR5 antagonist: discovery of an antiretroviral drug candidate” (Bioorg Med Chem Lett, 2011) are described below.

Converted amounts (≈) assume the structure as drawn.

In general, IC50 refers to the midpoint of a concentration-inhibition curve. The term half-life denotes how long it takes for the measured level to halve. The low end stands for fast loss, the high end for slow loss. As usually defined, the AUC is concentration integrated over time. As a reminder, the Cmax is the peak of the concentration-time curve. By solubility is commonly meant how much of the substance goes into solution per volume. Lower therefore signals a poorly soluble substance. What is called clearance is the rate of elimination divided by the concentration. A high value points to efficient removal. In general, bioavailability refers to dose-corrected exposure relative to a reference, in per cent. Lower therefore signals little systemic uptake.

The target in one data set is Cytochrome P450 2C9 (Homo sapiens, UniProt P11712). Briefly: Inhibition of CYP2C9. The data set is classed as ADME. The procedure, abridged:
(§1)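 Inhibition tested separately against P450 isoforms 2C9, 2D6 and 3A4, with test concentrations up to 30 μM.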

The target in data set [1] is T1, Cytochrome P450 3A4 (Homo sapiens, UniProt P08684). In words: Inhibition of CYP3A4. The data set is classed as ADME. The procedure, abridged: as §1
T1 sequence (P08684 whole entry): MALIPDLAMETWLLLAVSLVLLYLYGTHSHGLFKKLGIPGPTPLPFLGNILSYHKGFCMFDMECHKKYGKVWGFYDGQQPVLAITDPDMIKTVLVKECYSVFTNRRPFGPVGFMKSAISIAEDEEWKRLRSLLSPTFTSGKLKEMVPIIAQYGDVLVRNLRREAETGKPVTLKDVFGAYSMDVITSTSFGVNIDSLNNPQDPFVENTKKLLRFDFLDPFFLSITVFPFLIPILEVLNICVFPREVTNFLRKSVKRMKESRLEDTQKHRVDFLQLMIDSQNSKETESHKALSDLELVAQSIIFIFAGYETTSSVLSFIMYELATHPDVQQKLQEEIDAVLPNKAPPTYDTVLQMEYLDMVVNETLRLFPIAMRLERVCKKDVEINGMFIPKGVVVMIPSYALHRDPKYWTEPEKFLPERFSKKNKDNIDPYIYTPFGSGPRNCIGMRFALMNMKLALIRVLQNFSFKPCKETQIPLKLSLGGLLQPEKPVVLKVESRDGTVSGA
For the next data set, the target named is Cytochrome P450 2D6 (Homo sapiens, UniProt P10635). Briefly: Inhibition of CYP2D6. The data set is classed as ADME. The procedure, abridged: as §1
Cytochrome P450 2D6, sequence (P10635 whole entry): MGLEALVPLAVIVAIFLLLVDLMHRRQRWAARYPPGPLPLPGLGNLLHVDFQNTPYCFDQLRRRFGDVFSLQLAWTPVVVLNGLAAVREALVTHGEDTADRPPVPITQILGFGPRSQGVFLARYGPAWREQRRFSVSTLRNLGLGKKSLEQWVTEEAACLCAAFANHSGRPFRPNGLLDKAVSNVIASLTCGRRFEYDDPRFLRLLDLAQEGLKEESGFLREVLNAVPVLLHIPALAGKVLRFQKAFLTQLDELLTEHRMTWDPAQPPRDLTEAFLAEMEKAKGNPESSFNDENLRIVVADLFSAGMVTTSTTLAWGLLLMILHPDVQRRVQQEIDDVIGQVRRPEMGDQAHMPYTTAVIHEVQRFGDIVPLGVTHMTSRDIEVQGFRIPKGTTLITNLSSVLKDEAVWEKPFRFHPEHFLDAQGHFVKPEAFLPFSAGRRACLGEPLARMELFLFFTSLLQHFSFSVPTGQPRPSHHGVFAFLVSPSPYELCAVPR
Data set [2] has as its target T1, Cytochrome P450 3A4. In words: Inhibition of CYP3A4 upto 30 uM. The data set is classed as ADME. In a few lines:
as §1

Data set [3] can be described thus: Half life in rat at 10 mg/kg, po. The data set is classed as ADME, organism-based. The arrangement: dose 10 mg/kg, route oral. The settings on record: in vivo. The procedure, abridged:
(§2)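 Single-dose oral and intravenous administration in rats. Plasma PK parameters were derived from these dosings: clearance and Vss after iv dosing, and Cmax and AUC after oral dosing.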

Data set [4] in a line: (§3) AUC in rat at 10 mg/kg, po. The data set is classed as ADME, organism-based, Plasma. The arrangement: dose 10 mg/kg, route oral. The settings on record: plasma.
The nature of data set [5]: Cmax in rat at 10 mg/kg, po. The data set is classed as ADME, organism-based. On the set-up: dose 10 mg/kg, route oral. As to conditions: in vivo; call rule not given here.
Data set [6] can be described thus: Solubility of the compound. The data set is classed as physicochemical. The procedure, abridged:
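Kinetic aqueous solubility, determined at pH 6.8 and reported in […].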

A short description of data set [7]: Half life in rat at 3 mg/kg, iv. The data set is classed as ADME, organism-based. On the set-up: dose 3 mg/kg, route intravenous. As to conditions: in vivo.
The test system of data set [8] is Rattus norvegicus. The data set is described as §3. The settings on record: in vivo. The data set is classed as ADME, organism-based, Plasma. On the set-up: dose 10 mg/kg, route oral.
Data set [9] relates to Rattus norvegicus. In words: (§4) AUC in rat at 3 mg/kg, iv. The data set is classed as ADME, organism-based, Plasma. On the set-up: dose 3 mg/kg, route intravenous. As to conditions: in vivo. In a few lines: as §2
A short description of data set [10]: Clearance in rat at 3 mg/kg, iv. The data set is classed as ADME, organism-based. On the set-up: dose 3 mg/kg, route intravenous. The settings on record: in vivo.
Data set [11] relates to Rattus norvegicus. Briefly: (§5) Oral bioavailability in rat at 10 mg/kg. As to conditions: in vivo. The data set is classed as ADME, organism-based. The procedure, abridged: as §2
In data set [12] the test system is Human immunodeficiency virus 1. Briefly: Antiviral activity against multidrug-resistant R5 tropic HIV1 MM infected in human PBMC assessed as inhibition of […] antigen expression. The data set is classed as functional, organism-based. As to conditions: Human immunodeficiency virus 1, MM.
Data set [13] deals with Human immunodeficiency virus 1. Briefly: Antiviral activity against R5 tropic HIV1 Ba-L infected in human PBMC assessed as inhibition of […] antigen expression. The data set is classed as functional, organism-based. The settings on record: Human immunodeficiency virus 1, Ba-L.
In another data set the test system is Caco-2. Briefly: Permeability across human Caco2 cell membrane. The data set is classed as ADME, cell-based. Background: Caco-2 monolayers are a common model of the intestinal barrier.
Data set [14] is described as follows: as §4. The data set is classed as ADME, organism-based, Plasma. On the set-up: dose 3 mg/kg, route intravenous. As to conditions: plasma. The procedure, abridged: as §2
The nature of data set [15]: as §5. The data set is classed as ADME, organism-based. The settings on record: in vivo. In a few lines: as §2
The target in data set [16] is C-C chemokine receptor type 5 (Homo sapiens, UniProt P51681). Briefly: Antagonist activity at human CCR5 expressed in CHO cells assessed as inhibition of MIP-1alpha-induced calcium mobilization Ca assay. The data set is classed as functional, cell-based. A general note: Calcium flux is commonly read through the fluorescence of an indicator in the cells.
C-C chemokine receptor type 5, sequence (P51681 whole entry): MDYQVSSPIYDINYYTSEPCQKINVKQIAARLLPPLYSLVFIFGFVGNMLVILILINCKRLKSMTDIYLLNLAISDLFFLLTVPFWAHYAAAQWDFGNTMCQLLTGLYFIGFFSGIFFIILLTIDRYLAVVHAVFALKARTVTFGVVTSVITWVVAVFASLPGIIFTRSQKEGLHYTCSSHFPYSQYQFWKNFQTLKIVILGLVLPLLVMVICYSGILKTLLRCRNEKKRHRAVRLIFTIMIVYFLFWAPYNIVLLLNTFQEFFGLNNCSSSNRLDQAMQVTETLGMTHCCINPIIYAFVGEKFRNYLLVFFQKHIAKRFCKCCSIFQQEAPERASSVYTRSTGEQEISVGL
Data set [17] is described as follows: Aqueous solubility of the compound at pH 6.8. The data set is classed as physicochemical. The settings on record: buffer. In a few lines: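 Kinetic aqueous solubility at pH 6.8, reported in μg/mL.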

Cytochrome P450 2C9, sequence (P11712 whole entry, canonical isoform): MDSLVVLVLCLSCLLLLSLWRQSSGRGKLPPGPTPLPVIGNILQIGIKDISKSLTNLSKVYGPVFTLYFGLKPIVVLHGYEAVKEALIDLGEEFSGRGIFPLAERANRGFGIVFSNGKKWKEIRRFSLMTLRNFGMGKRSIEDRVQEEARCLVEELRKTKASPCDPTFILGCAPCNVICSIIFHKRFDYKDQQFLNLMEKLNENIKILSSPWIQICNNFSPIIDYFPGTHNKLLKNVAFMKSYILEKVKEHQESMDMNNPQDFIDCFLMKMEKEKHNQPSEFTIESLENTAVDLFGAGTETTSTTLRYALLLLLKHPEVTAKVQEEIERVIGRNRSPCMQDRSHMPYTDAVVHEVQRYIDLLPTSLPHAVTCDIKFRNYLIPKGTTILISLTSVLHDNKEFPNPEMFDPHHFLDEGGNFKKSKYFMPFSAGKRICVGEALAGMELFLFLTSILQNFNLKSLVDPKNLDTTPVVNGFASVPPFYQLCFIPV

For `CCCCN1C(=O)[C@@H]([C@H](O)C2CCCCC2)NC(=O)C12CCN(Cc1ccc(Oc3ccccc3)cc1)CC2.Cl`, the values for the IC50 on Cytochrome P450 2C9, at Cytochrome P450 3A4 [1] and against Cytochrome P450 2D6 were 3.7 µM, more than 30 µM and 9.8 µM, respectively. In addition, the “inhibition (INH)” value on Cytochrome P450 3A4 [2] is on record as “Not Active”.

Consider `CCCCN1C(=O)[C@@H]([C@@H](O)C2CCCCC2)NC(=O)C12CCN(Cc1ccc(Oc3ccc(C(=O)O)cc3)cc1)CC2.Cl`, for which the half-life in data set [3] came out at 35.2 min. The IC50 was 18 µM at Cytochrome P450 2C9, more than 30 µM against Cytochrome P450 3A4 [1] and more than 30 µM against Cytochrome P450 2D6. This molecule also displayed an AUC in data set [4] of 67.5 ng·h/mL. The peak level in [5] (Cmax) was 70 ng/mL. For the same molecule, the solubility in data set [6] worked out at 81 µM.

Regarding `CCCCN1C(=O)[C@H](CC2CCCCC2)NC(=O)C12CCN(Cc1ccc(Oc3ccc(C(=O)O)cc3)cc1)CC2.Cl`, the half-life in data set [3] is 48.4 min; in data set [7], 11.1 min. Also, the IC50 was 8.8 µM on Cytochrome P450 2C9, 24.9 µM against Cytochrome P450 3A4 [1] and more than 30 µM on Cytochrome P450 2D6. The AUC in the data set with Rattus norvegicus [8] was 10532 ng·h/mL; in the data set on Rattus norvegicus [9], 3091 ng·h/mL. In [10], this molecule showed a clearance of 16 mL/min/kg. In addition, the Cmax in data set [5] was found to be 2400 ng/mL. The same molecule showed a F with Rattus norvegicus [11] of 34%.

In the case of `COC[C@@H](c1ccc(C(F)(F)F)cc1)N1CCN(C2(C)CCN(C(=O)c3c(C)ncnc3C)CC2)C[C@@H]1C` [VICRIVIROC], the IC50 in data set [12] amounted to 0.003 µM; in [13] it was 0.004 µM.

The molecule `CCCCN1C(=O)[C@H]([C@H](O)C2CCCCC2)NC(=O)C12CCN(Cc1ccc(Oc3ccc(C(=O)O)cc3)cc1)CC2` yielded a half-life in [3] of 14.4 min. Moreover, the IC50 against Cytochrome P450 2C9, against Cytochrome P450 3A4 [1] and at Cytochrome P450 2D6 was more than 30 µM throughout. In data set [4], this molecule registered an AUC of 126 ng·h/mL. Also, the permeability in the data set on Caco-2 came out at 1.6 ×10⁻⁶ cm/s. The concentration in data set [5] peaked (Cmax) at 280 ng/mL. Besides, the solubility in data set [6] came out at 85 µM (≈ 49.1 µg/mL).

With `CCCCN1C(=O)[C@H]([C@@H](O)C2CCCCC2)NC(=O)C12CCN(Cc1ccc(Oc3ccc(C(=O)O)cc3)cc1)CC2.Cl`, the half-life in [3] came out at 19.2 min; in [7], 16.2 min. The IC50 on Cytochrome P450 2C9, on Cytochrome P450 3A4 [1] and against Cytochrome P450 2D6 was more than 30 µM throughout. Also, the AUC was 213 ng·h/mL in [4] and 988 ng·h/mL in [14]. In the data set with Caco-2, the permeability is listed as 2.1 ×10⁻⁶ cm/s. This molecule also showed a clearance in data set [10] of 50.9 mL/min/kg. The molecule also returned a Cmax in [5] of 260 ng/mL. In addition, the solubility in data set [6] was found to be 80 µM. The molecule further yielded a bioavailability in data set [15] of 6.5%.

Regarding `CCCCN1C(=O)[C@@H]([C@H](O)C2CCCCC2)NC(=O)C12CCN(Cc1ccc(Oc3ccc(C(=O)O)cc3)cc1)CC2.Cl` [APLAVIROC HYDROCHLORIDE], the half-life stood at 120 min in data set [3] and 21.8 min in data set [7]. For the same molecule, the IC50 against Cytochrome P450 2C9, on Cytochrome P450 3A4 [1] and against Cytochrome P450 2D6 was more than 30 µM in each case. Besides, the AUC in data set [4] worked out at 3420 ng·h/mL; in data set [14], 4400 ng·h/mL. The molecule also gave a permeability in the data set on Caco-2 of 3.8 ×10⁻⁶ cm/s. The molecule further registered a clearance in data set [10] of 11.3 mL/min/kg. In data set [5], this molecule displayed a Cmax of 2360 ng/mL. The solubility in data set [6] worked out at 70 µM. In addition, the bioavailability in data set [15] was found to be 23%.

In the case of `Cc1c(O)cccc1C(=O)N[C@@H](CSc1ccccc1)[C@H](O)CN1C[C@H]2CCCC[C@H]2C[C@H]1C(=O)NC(C)(C)C`, the IC50 in data set [12] was more than 1 µM.

Take `CCCCN1C(=O)C(CC(C)C)NC(=O)C12CCN(Cc1ccc(Oc3ccccc3)cc1)CC2.Cl` (racemic): the half-life in data set [3] stood at 75.7 min. In addition, the IC50 was determined as 5.9 µM against Cytochrome P450 2C9, 19.7 µM at Cytochrome P450 3A4 [1] and 4.6 µM against Cytochrome P450 2D6. The AUC in the data set on Rattus norvegicus [9] turned out to be 372 ng·h/mL. Besides, the bioavailability in [15] came out at 1.3%.

With `CCCCN1C(=O)[C@@H]([C@H](O)C(C)C)NC(=O)C12CCN(Cc1ccc(Oc3ccccc3)cc1)CC2`, the IC50 was 0.084 µM in [16], more than 30 µM against Cytochrome P450 2C9, more than 30 µM on Cytochrome P450 3A4 [1] and more than 30 µM against Cytochrome P450 2D6.

Consider `Cc1ccc(-c2ccc3c(c2)C=C(C(=O)Nc2ccc(C[N+](C)(C)C4CCOCC4)cc2)CCC3)cc1`, for which the IC50 in [12] came to 0.014 µM; in [13] it was 0.028 µM.

In data set [3], `CCCCN1C(=O)C(CC2CCCCC2)NC(=O)C12CCN(Cc1ccc(Oc3ccccc3)cc1)CC2.Cl` (racemic) showed a half-life of 103 min. Also, the IC50 against Cytochrome P450 2C9 was determined as 5.5 µM; at Cytochrome P450 2D6 it was 7.8 µM. Moreover, the AUC in the data set on Rattus norvegicus [9] came to 400 ng·h/mL. The molecule also registered a solubility in [17] of less than 0.2 µg/mL. Besides, the bioavailability in data set [15] is 1.9%.
